The source of these data is ChEMBL document CHEMBL1134779, “Synthesis and characterization of the antitumor activities of analogues of meridine, a marine pyridoacridine alkaloid” (J Med Chem, 2001).

The test system of one experiment is A-427. Nature of the experiment: In vitro inhibition of A-427 (human lung cancer) cell growth. It is filed as functional, cell-based. A digest of the protocol: (§1)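 Human cancer lines from ATCC, grown at 37 °C in sealed dishes in Eagle's MEM with 5% FCS. Cells were seeded at 40000 cells/mL and plated for 24 h before drug exposure. Six concentrations from 10^-5 to 10^-10 M were tested. Growth was read by MTT reduction to formazan at 570 nm (reference 630 nm), in sextuplicate. IC50 is the concentration giving 50% growth reduction versus control.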

A further experiment concerns A549. Kind of experiment: In vitro inhibition of A549 (human lung cancer) cell growth. The class given is functional, cell-based. A digest of the protocol: as §1
Another experiment relates to J82. Kind of experiment: In vitro inhibition of J82 (human bladder cancer) cell growth. It is filed as functional, cell-based. In short, it runs like this:
as §1

For another experiment, the system named is MCF7. Kind of experiment: In vitro inhibition of MCF-7 (human breast cancer) cell growth. The class given is functional, cell-based. A digest of the protocol:
as §1

The next experiment relates to PC-3. Kind of experiment: In vitro inhibition of PC-3 (human prostate cancer) cell growth. The class given is functional, cell-based. In short, it runs like this:
as §1

A short description of experiment [1]: In vitro inhibition of T24 (human bladder cancer) cell growth. The class given is functional, cell-based. Conditions: T-24. A digest of the protocol:
as §1

The test system of another experiment is T47D. Nature of the experiment: In vitro inhibition of T-47D (human breast cancer) cell growth. The class given is functional, cell-based. A digest of the protocol: as §1
A further experiment concerns U373 MG. Kind of experiment: In vitro inhibition of U-373 MG (human glioblastoma) cell growth. It is filed as functional, cell-based, U-373MG ATCC. A digest of the protocol:
as §1

For the next experiment, the system named is HCT-15. Nature of the experiment: In vitro inhibition of HCT-15 (human colon cancer) cell growth. It is filed as functional, cell-based. A digest of the protocol: as §1
Another experiment relates to LoVo. Kind of experiment: In vitro inhibition of LoVo (human colon cancer) cell growth. The class given is functional, cell-based. In short, it runs like this:
as §1

The subject of a further experiment is U-87 MG. Kind of experiment: In vitro inhibition of U-87 MG (human glioblastoma) cell growth. It is filed as functional, cell-based, U-87MG ATCC. A digest of the protocol:
as §1

For a further experiment, the system named is SW1088 (human). Kind of experiment: In vitro inhibition of SW1088 (human astrocytoma) cell growth.

For the compound `COc1ccnc2c1-c1nc3ccccc3c3ccnc(c13)C2=O`, the IC50 (in general, the midpoint of a concentration-inhibition curve) with A-427 was 5 nM; in the experiment with A549, 0.3 nM; in the experiment with J82, 0.9 nM; in the experiment on MCF7, less than 0.1 nM; in the experiment on PC-3 it was 60 nM; in [1], 6 nM. In addition, the IC50 in the experiment on T47D is 30 nM; with U373 MG, less than 0.1 nM; in the experiment on HCT-15, 2 nM; with LoVo, 0.3 nM; with U-87 MG, less than 0.1 nM; in the experiment with SW1088 (human), 60 nM.

For the compound `O=C1c2nccc(Br)c2-c2nc3ccccc3c3ccnc1c23`, the IC50 came to 700 nM in the experiment with A-427; 3300 nM in the experiment with A549; 9000 nM in the experiment with J82; 1100 nM in the experiment on MCF7; 4900 nM with PC-3; 700 nM in experiment [1]. Also, the IC50 in the experiment with T47D was 4400 nM; in the experiment with U373 MG, 900 nM; with HCT-15, 3600 nM; with LoVo, 800 nM; with U-87 MG, 700 nM; in the experiment on SW1088 (human), 3000 nM.

For `CCOC(=O)c1cnc2c(c1)-c1nc3ccccc3c3ccnc(c13)C2=O`, the IC50 amounted to 800 nM in the experiment on A-427; 80 nM in the experiment with A549; 5200 nM with J82; 700 nM with MCF7; 5700 nM with PC-3; 900 nM in experiment [1]. For the same compound, the IC50 is 2900 nM in the experiment on T47D; 700 nM in the experiment with U373 MG; 200 nM with HCT-15; 700 nM with LoVo; 70 nM in the experiment with U-87 MG; 2800 nM in the experiment with SW1088 (human).

As for `O=C1c2nccc(Cl)c2-c2nc3ccccc3c3ccnc1c23`, the 50% inhibitory concentration (IC50) with A-427 was determined as 900 nM; in the experiment on A549, 7 nM; with J82, 90 nM; with MCF7, 80 nM; in the experiment with PC-3, 500 nM; in experiment [1], 90 nM. The IC50 in the experiment on T47D is 2700 nM; in the experiment with U373 MG, 100 nM; with HCT-15, 100 nM; with LoVo it was 50 nM; with U-87 MG, 20 nM; with SW1088 (human) it was 4300 nM.

`O=C1c2nccc(Cl)c2C(=O)c2c(-c3ccccc3NC(=O)C(F)(F)F)ccnc21`: the IC50 amounted to 600 nM with A-427; 70 nM in the experiment with A549; 3300 nM in the experiment on J82; 60 nM with MCF7; 900 nM in the experiment on PC-3; 200 nM in [1]. For the same compound, the IC50 amounted to 2100 nM in the experiment with T47D; 90 nM with U373 MG; 10 nM with HCT-15; 60 nM in the experiment on LoVo; 50 nM in the experiment with U-87 MG; 3800 nM with SW1088 (human).

`COc1ccnc2c1C(=O)c1c(-c3ccccc3NC(=O)C(F)(F)F)ccnc1C2=O`: the IC50 was 50 nM in the experiment on A-427; less than 0.1 nM with A549; 0.9 nM in the experiment with J82; 0.3 nM with MCF7; 50 nM with PC-3; 7 nM in experiment [1]. For the same compound, the IC50 with T47D was 30 nM; in the experiment with U373 MG it was less than 0.1 nM; with HCT-15, 2 nM; in the experiment with LoVo, 0.1 nM; with U-87 MG, less than 0.1 nM; with SW1088 (human) it was 50 nM.

As to `O=C1c2nc(O)ccc2C(=O)c2c(-c3ccccc3NC(=O)C(F)(F)F)ccnc21`, the IC50 was found to be 40 nM in the experiment with A-427; 50 nM with A549; 2100 nM in the experiment with J82; 30 nM with MCF7; 900 nM with PC-3; 50 nM in [1]. In addition, the IC50 in the experiment on T47D was determined as 200 nM; in the experiment with U373 MG, 40 nM; in the experiment with HCT-15, 60 nM; with LoVo it was 40 nM; in the experiment with U-87 MG, 40 nM; in the experiment with SW1088 (human) it was 60 nM.
